# Measurements reported in ChEMBL document CHEMBL4325837, “Discovery of novel NO-releasing celastrol derivatives with Hsp90 inhibition and cytotoxic activities” (Eur J Med Chem, 2018).
# Columns and labels:
# A549 = test: Antiproliferative activity against human A549 cells after 48 hrs by MTT assay; assay type: functional, cell-based; conditions: A549, 48 h
# Procedure, shortened: (§1)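 MTT assay. Cells were seeded at 5.0 × 10⁴ cells/ml in 100 μL per well and grown 24 h. They were then exposed to a range of concentrations for 48 h. MTT (5 mg/ml) was added for 4 h, the supernatant was removed and DMSO was added. OD was read at 570 nm. Assays were run in triplicate and IC50 is reported as mean ± SD, n = 3.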
# MCF7 = test: Antiproliferative activity against human MCF7 cells after 48 hrs by MTT assay; assay type: functional, cell-based; conditions: MCF7, 48 h; procedure, shortened: as §1
# HOS = test: Antiproliferative activity against human HOS cells after 48 hrs by MTT assay; assay type: functional, cell-based; procedure, shortened: as §1
# HepG2 = test: Antiproliferative activity against human HepG2 cells after 48 hrs by MTT assay; assay type: functional, cell-based; conditions: HepG2, 48 h; procedure, shortened: as §1
# [1] = Drug metabolism in human A549 cells assessed as nitric oxide release at 4 uM measured up to 24 hrs; assay type: ADME, cell-based; conditions: a549, 24 h
# Procedure, shortened: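 A549 cells were seeded at 5.0 × 10⁴ cells/ml in 100 μL wells and grown 24 h at 37 °C. Hybrids were added at 4 μM for varying times, with 24 h used for the full set. NO was measured with a Nitrate/Nitrite assay kit against a standard curve, reading OD at 550 nm. Values are the mean of three independent experiments.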
SMILES,IC50 (A549),IC50 (MCF7),IC50 (HOS),IC50 (HepG2),Drug metabolism [1]
CC1=C(O)C(=O)C=C2C1=CC=C1[C@@]2(C)CC[C@@]2(C)[C@@H]3C[C@](C)(C(=O)NCCOc4no[n+]([O-])c4S(=O)(=O)c4ccccc4)CC[C@]3(C)CC[C@]12C,1080 nM,1520 nM,1470 nM,3820 nM,Metabolite_Detected
CC1=C(O)C(=O)C=C2C1=CC=C1[C@@]2(C)CC[C@@]2(C)[C@@H]3C[C@](C)(C(=O)OCC(C)COc4no[n+]([O-])c4S(=O)(=O)c4ccccc4)CC[C@]3(C)CC[C@]12C (some centres undefined),1110 nM,1490 nM,1670 nM,2390 nM,Metabolite_Detected
CC1=C(O)C(=O)C=C2C1=CC=C1[C@@]2(C)CC[C@@]2(C)[C@@H]3C[C@](C)(C(=O)OCCCO[N+](=O)[O-])CC[C@]3(C)CC[C@]12C,3220 nM,2540 nM,1370 nM,1850 nM,Metabolite_Detected
CC1=C(O)C(=O)C=C2C1=CC=C1[C@@]2(C)CC[C@@]2(C)[C@@H]3C[C@](C)(C(=O)OCCCCOc4no[n+]([O-])c4S(=O)(=O)c4ccccc4)CC[C@]3(C)CC[C@]12C,2460 nM,3950 nM,2470 nM,3530 nM,–
